Screening results (PubChem BioAssay)
An excerpt weighted towards active compounds, which were near 3.9% of everything screened.
NF-kB neuron act = raises NF-kB expression in human neuronal cells; hit rate 1.6% among 190,000; fold change at 12.5 µM; NF-kB reporter expression; hits give high values; AID 1239; in the data active = fold change above about 3.3
Rad51 HR inh = Rad51 (human) homologous recombination inhibition; AID 1385; inhibition, % at 10 µM; hit rate 0.085% among 200,000; Q06609; hRad51 DNA strand exchange, fluorescence dequenching;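 active = inhibition above 40% at the single screening dose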
Target sequence (Q06609 whole entry, looked up): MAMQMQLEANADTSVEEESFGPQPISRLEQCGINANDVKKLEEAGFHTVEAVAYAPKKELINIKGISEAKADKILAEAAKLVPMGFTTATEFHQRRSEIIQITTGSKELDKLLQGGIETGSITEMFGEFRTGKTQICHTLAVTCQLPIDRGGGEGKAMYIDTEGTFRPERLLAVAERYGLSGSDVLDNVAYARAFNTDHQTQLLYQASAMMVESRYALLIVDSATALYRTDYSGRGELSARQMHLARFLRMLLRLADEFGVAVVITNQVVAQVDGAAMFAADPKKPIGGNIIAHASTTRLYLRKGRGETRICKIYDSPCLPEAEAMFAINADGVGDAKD
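material = hRad51 filaments on single-stranded DNA | timing = filaments 15 min 37 °C, then compound 30 min | signal = FRET fluorescence dequenching, excitation 485 nm, emission 520 nm | benchmarks = control wells and blank wells on each plate | evaluation = percent inhibition relative to plate controls and blanks | compound = 10 µM final, single point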
FLuc inhib CS = inhibits firefly luciferase, flagging false hits in luciferase inhibition screens | P08659 | ATPLite firefly luciferase biochemical luminescence, 10 min | inhibition, % at 10 µM | hit rate 1.5% among 200,000;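 active = inhibition above about 50% when tested at 10 µM, limit read from the data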
STAT1 activator = activators of IFN-gamma induced STAT1 signaling. hit rate 2.6% among 200,000. NIH 3T3 STAT1-luciferase reporter, luminescence; 100% = IFN-gamma alone, no compound. activation (% of control), % at 5.5 µM. AID 932;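 active = activation above the screen-wide mean activation plus 3 SD, cut at about 130% in these data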
FLuc act counter = affects firefly luciferase, flagging false hits in luciferase stimulation screens. activation factor at 10 µM. P08659. 200,000 tested, under 10 active. AID 1027. ATPlite luciferase biochemical, luminescence, 10 min; 0 = ATP-free wells, 1 = DMSO control;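 active = luciferase activation factor, scaled between plate controls, of at least 2 with compound at 10 µM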
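test system = cell-free luciferase reagent | medium = PBS as buffer for the ATP substrate | dosing = test compounds dosed from 2 mM stocks in 100% DMSO | incubation = 10 min at ambient temperature | detection = luminescence measurement of luciferase light output | benchmarks = low control with PBS replacing ATP, high control enzyme plus ATP without compound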
APP 5'UTR act = activates APP 5'UTR luciferase reporter; SH-SY5Y APP 5'UTR luciferase reporter, luminescence; zero percent = DMSO vehicle wells; activation, % at 2 µM; hit rate 1% among 190,000;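 active = activation above a set limit, based on mean plus 3 SD of controls, cut at about 140% in these data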
STAT1 activ conf = STAT1 activation, confirmation assay; AID 1262; shares compounds with STAT1 activator; activation (% of control), % at 5.7 µM; hit rate 97% among 1,200; NIH 3T3 STAT1-luciferase reporter, IFN-gamma potentiation, luminescence; 100% = IFN-gamma EC80 alone, no compound;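 active = activation above a set limit carried over from the earlier primary STAT1 screen, cut at about 140% in these data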
NFkB act = NF-kappaB activation in STAT1 activator counter-screen; shares compounds with STAT1 activator; HEK293T NF-kB luciferase reporter, TNF-alpha stimulated, luminescence; 100% = TNF-alpha with vehicle only; activation (% of control), % at 5.7 µM; hit rate 43% among 1,200; AID 1306;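 active = activation above the mean of solvent-only control wells plus 3 SD, set per campaign, cut at about 130% in these data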;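 note: TNF-alpha given at a submaximal dose yielding about 80% of full reporter signal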
STAT3 act 2 = human STAT3 activation in STAT1 activator counter-screen | shares compounds with STAT1 activator | U3A cells STAT3-luciferase reporter, IL-6, luminescence; cells lack STAT1; 100 = IL-6 alone, no compound effect | activation (% of control), % at 5.7 µM | hit rate 46% among 1,200 | AID 1316;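 active = activation above the solvent-only control well mean plus 3 SD, set per plate batch, cut at about 110% in these data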;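 note: higher means more STAT3 reporter activation so hits are non-selective activators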
Hits are given with their value; . = inactive; / = no result given.

SMILES | NF-kB neuron act | Rad51 HR inh | FLuc inhib CS | STAT1 activator | FLuc act counter | APP 5'UTR act | STAT1 activ conf | NFkB act | STAT3 act 2
COc1ccccc1NC(CC(=O)c1ccccc1)C(=O)OCC(=O)c1ccc(F)cc1 (stereo not drawn) | . | . | . | 161 | . | . | 185 | . | .
COCC(C)NC(=O)c1cc(-c2ccc(O)cc2)on1 (stereo not drawn) | . | . | . | . | . | . | / | / | /
O=C(Nc1ccccc1)c1cc2ccc3ccccc3c2s1 | / | . | / | / | / | / | / | / | /
CC(C)(C)c1ccc(OCc2nc(-c3ccccn3)no2)c(Br)c1 | 3.73 | . | . | 158.0 | . | 164.4 | 218.7 | 142.9 | 130.8
CCOC(=O)c1ccc(Cl)c(NC(=O)c2ccc(-c3ccccc3)cc2)c1 | . | . | . | . | . | . | / | / | /
CCCOc1cccc(C2C(C(=O)c3cccs3)=C(O)C(=O)N2Cc2cccnc2)c1 (stereo not drawn) | / | . | / | / | / | / | / | / | /
O=C(N/N=C\c1cccc(Cl)c1)c1n[nH]c2c1CCCC2 | . | . | . | 170.1 | . | 156.2 | 212.4 | . | .
S=C(Nc1ccc(Br)cc1Cl)NN1CCOCC1 | . | . | . | . | . | . | / | / | /
CS(=O)(=O)c1cnc2c(-c3ccsc3)cnn2c1N | . | . | 62 | 157 | . | . | 171 | . | 111
N#C/C(=N\Nc1ccc(Cl)cc1)C(=N)N1CCCCCC1 | . | . | . | 157.5 | . | 236.4 | 304.8 | 134.6 | 116.5
COC(=O)c1ccc(Nc2c([N+](=O)[O-])c(=O)oc3ccccc23)cc1 | / | . | / | / | / | / | / | / | /
O=C(NCc1ccccc1)c1c[nH]c2cc3c(cc2c1=O)OCCO3 | 3.5 | . | . | 178 | . | . | 190 | 140 | 126
CCOc1ccc(OCC(=O)Nc2ccc(OC)cc2[N+](=O)[O-])cc1 | . | . | . | . | . | . | / | / | /
CCOC(=O)C(=CNc1cc(OC)ccc1-n1cccc1)C(=O)OCC | / | . | / | / | / | / | / | / | /
Cc1cc(Nc2cc(Cl)nc(Sc3ccc(NC(=O)C4CC4)cc3)n2)n[nH]1 | / | . | / | / | / | / | / | / | /
COc1ccc(/C=N/Nc2nc(Nc3ccccc3)nc(N3CCCC3)n2)cc1 | . | . | . | . | . | . | / | / | /
O=C(Nc1ccc2c(c1)Cc1ccccc1-2)c1ccco1 | 4 | . | . | 174 | . | 179 | 211 | 139 | .
Brc1ccc(N=C(c2ccccc2)c2ccncc2)cc1 | . | . | . | . | . | . | / | / | /
Cc1cc(N2CCC(C)CC2)n2nc(C)c(-c3ccccc3)c2n1 | . | . | . | . | . | . | / | / | /
CCOC(=O)C1=C(C)NC(=O)NC1C(C)C (stereo not drawn) | / | . | / | / | / | / | / | / | /
Cc1ccccc1-c1nc2cc(Cl)ccc2o1 | . | . | . | . | . | . | / | / | /
Cc1ccc(C(=O)N(CC(=O)NC2CCCC2)Cc2cccs2)s1 | . | . | . | . | . | . | / | / | /
COc1cccc(C(=O)Nc2ccc(NC(C)=O)cc2)c1 | . | . | . | . | . | / | / | / | /
O=C(CCS(=O)(=O)c1ccccc1)NC12CC3CC(CC(C3)C1)C2 | . | . | . | 151.3 | . | . | 183.8 | 133.4 | 127.8
COc1ccc2nc3sc(C(=O)NCc4cccs4)c(N)c3cc2c1 | . | . | . | 183 | . | 140 | 222 | 136 | .
SMILES | NF-kB neuron act | Rad51 HR inh | FLuc inhib CS | STAT1 activator | FLuc act counter | APP 5'UTR act | STAT1 activ conf | NFkB act | STAT3 act 2
COc1cc(/C=N/O)ccc1OCc1ccc(Cl)cc1 | 8.39 | / | . | 155.2 | . | 191.2 | 282.9 | 147.5 | 141.1
O=[N+]([O-])c1ccccc1N/N=C/c1ccc2c(c1)OCO2 | . | . | . | 151.6 | . | 139.3 | 226.4 | . | 116.7
Cc1ccc(Cc2cnc(NC(=O)c3cccs3)s2)cc1 | 7.1 | . | . | 171 | . | 170 | 219 | 143 | 133
Cc1ccc(Nc2nc(N/N=C\c3ccc4c(c3)OCO4)nc(N3CCOCC3)n2)cc1 | . | / | . | . | . | . | / | / | /
c1ccc(-c2nnc(-c3cccc(-c4nnc(-c5ccccc5)o4)c3)o2)cc1 | / | / | / | . | / | . | / | / | /
O=C(Nc1ccc2nsnc2c1)c1ccc2c(c1)OCO2 | 7.02 | . | 70.5 | 153.9 | . | 150.0 | 213.8 | . | .
O=C(Nc1ccc2c(c1)Cc1ccccc1-2)c1cccnc1 | . | . | . | 151 | . | . | 143 | . | .
COc1ccccc1/C=C/C(=O)NCCC1=CCCCC1 | . | . | . | 159 | . | . | 170 | . | 134
N=C1SCC(=O)N1c1ncc(Cc2cccc(Cl)c2)s1 | . | . | . | . | . | . | / | / | /
Cc1nn(-c2ccc(Cl)cc2)c(=O)c2ccccc12 | . | . | . | . | . | . | / | / | /
COc1ccc(-c2cc(C(=O)Nc3ccccc3)on2)cc1 | . | . | . | 179 | . | . | 156 | . | .
Cc1csc(SCC(=O)NC2CCCCC2)n1 | . | . | . | . | . | . | / | / | /
O=C(Nc1ccc(-c2nc3ccccc3o2)cc1)c1cccnc1 | . | . | . | 166 | . | . | 185 | 146 | .
CNc1oc(/C=C/c2ccccc2)nc1C#N | 5.3 | . | . | 154 | . | . | 167 | 136 | .
C/C(=N/NC(=O)c1ccoc1C)c1cccc(NC(=O)C2CC2)c1 | . | / | . | 159.2 | . | . | . | . | .
COc1ccc(Nc2oc(-c3ccc(Cl)cc3)nc2C#N)cc1 | 3.3 | . | . | 174 | . | . | 208 | 135 | 124
CC(C)(C)C(=O)Nc1nc(-c2ccccc2)ns1 | 5.91 | . | . | 164.9 | . | 144.5 | 199.8 | . | .
C=CCn1c(C)cc(C(=O)CSc2nc3ccccc3o2)c1C | . | . | . | 160 | . | . | 215 | . | .
O=C(Nc1nc(-c2cccs2)cs1)c1ccco1 | 3.6 | . | 53 | 159 | . | 196 | 173 | 134 | .
COc1cccc(/C=C/C(=O)c2cccc([N+](=O)[O-])c2)c1 | . | . | . | . | . | . | / | / | /
CCc1ccc(-c2cn3c(n2)SCC3)cc1 | 7.2 | . | 64.1 | 153.7 | . | . | 199.8 | . | .
CCN(CC)c1ccc(/C=N/N2CCN(Cc3ccccc3)CC2)cc1 | . | . | . | . | . | . | / | / | /
COC(=O)c1ccc(C(=O)OC)c(NC(=S)N2CCOCC2)c1 | . | . | . | . | . | . | / | / | /
c1cc(-c2noc(-c3ccc4c(c3)OCO4)n2)ccn1 | / | / | / | . | / | . | / | / | /
CCNC(=S)Nc1ccc(S(=O)(=O)Nc2cc(C)nc(C)n2)cc1 | . | . | . | . | . | . | / | / | /
COc1ccc2oc(=O)c(/C(C)=N/Nc3nc(-c4cc(C)ccc4C)cs3)cc2c1 | . | / | . | . | . | . | / | / | /
